Source: publication PMC3899454 (Clinical Drug Investigation, 2013)

Legend:
[1] = Safety and tolerability after a single dose; assay type: in vivo, human; details: 24 subjects
Summary of the method: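 Single 0.4 U/kg s.c. thigh dose given at 0800–1000 h. Safety assessed by adverse events (severity and relationship graded by investigator), physical examination, vital signs, ECG, biochemistry, hematology, urinalysis and hypoglycemia. Confirmed hypoglycemia: plasma glucose <3.1 mmol/L or ADA 'severe'. Treatment-emergent: onset from dosing to 7 days post-dose. Blood glucose sampled to 120 h.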

[2] = compared with insulin glargine; cited from earlier work
[3] = cited from earlier work

Q: With insulin degludec as the substance, how does the “Adverse events (other than hypoglycemia) or medical events of special interest” value ([1]; single s.c. dose 0.4 U/kg) read?
A: No adverse events

Q: And the Injection-site reactions ([1]; single s.c. dose 0.4 U/kg into the thigh)?
A: No injection-site reactions were reported

Q: What about the Severe hypoglycemic episodes ([1]; single s.c. dose 0.4 U/kg, ADA definition of severe) of the same substance?
A: none of these episodes were categorized as severe

Q: What about the “Variability of glucose-lowering effect” value [2] of the same substance?
A: four times less variable glucose-lowering effect

Q: And the “Pharmacokinetic properties in subjects with renal impairment” value ([3]; varying degrees of impaired renal function)?
A: pharmacokinetic properties were also preserved in subjects with renal impairment

Q: Which “Effect of hepatic dysfunction on glucodynamic response” value [3] does the source give for insulin lispro here?
A: did not appear to affect the glucodynamic response

Q: With insulin detemir as the substance, how does the “Pharmacokinetics in subjects with renal or hepatic impairment” value [3] read?
A: no clinically relevant difference in pharmacokinetics

Q: With insulin aspart as the substance, how does the “Impact of hepatic impairment and renal impairment on pharmacokinetics” value ([3]; single-dose pharmacokinetic studies) read?
A: no significant impact
